# Assay results: ChEMBL document CHEMBL4350960, “Structural Basis for E. coli Penicillin Binding Protein (PBP) 2 Inhibition, a Platform for Drug Design” (J Med Chem, 2019)
# Activity calls are given as the source filed them. The calls are words filed in the database; no cut-off is given here.
# Experiments:
# [1] = molecular target: T1, Peptidoglycan D,D-transpeptidase MrdA (Escherichia coli K-12, UniProt P0AD65); test: (§1) Inhibition of bocillin-FL binding to Escherichia coli K12 NusA-fused/His6-tagged PBP2 (57 to 615 residues) expressed in Escherichia coli BL21(DE3) preincubated for 30 mins followed by bocillin-FL addition by RT-fluorescence anisotropy method
# T1 sequence (P0AD65 whole entry): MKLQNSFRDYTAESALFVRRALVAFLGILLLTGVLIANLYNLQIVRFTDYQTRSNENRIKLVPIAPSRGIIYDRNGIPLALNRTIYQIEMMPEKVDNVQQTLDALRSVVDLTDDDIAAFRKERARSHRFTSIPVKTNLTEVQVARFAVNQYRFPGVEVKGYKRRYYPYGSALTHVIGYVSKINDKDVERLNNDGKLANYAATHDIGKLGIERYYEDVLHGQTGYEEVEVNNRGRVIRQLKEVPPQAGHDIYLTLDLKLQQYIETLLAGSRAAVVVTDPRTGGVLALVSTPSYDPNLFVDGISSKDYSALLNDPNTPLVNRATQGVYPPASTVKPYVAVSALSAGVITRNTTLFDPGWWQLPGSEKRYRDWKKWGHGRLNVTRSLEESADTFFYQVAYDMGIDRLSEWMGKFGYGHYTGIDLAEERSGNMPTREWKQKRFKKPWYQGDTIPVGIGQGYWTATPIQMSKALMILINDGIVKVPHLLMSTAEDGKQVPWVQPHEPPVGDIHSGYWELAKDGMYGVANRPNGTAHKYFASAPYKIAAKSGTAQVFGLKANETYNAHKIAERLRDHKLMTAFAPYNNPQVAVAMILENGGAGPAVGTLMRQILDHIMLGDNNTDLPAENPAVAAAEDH
# [2] = molecular target: Penicillin-binding protein 3 (Pseudomonas aeruginosa) (UniProt Q51504); test: Inhibition of Pseudomonas aeruginosa PBP3 up to 200 uM
# Bacteria [3] = test: Inhibition of bacterial beta-lactamase KPC-2
# Bacteria [4] = test: Inhibition of bacterial OXA-48
# [5] = molecular target: T2, Penicillin-binding protein 1A (Escherichia coli K-12) (UniProt P02918); test: Inhibition of Escherichia coli PBP1a up to 200 uM
# T2 sequence (whole entry): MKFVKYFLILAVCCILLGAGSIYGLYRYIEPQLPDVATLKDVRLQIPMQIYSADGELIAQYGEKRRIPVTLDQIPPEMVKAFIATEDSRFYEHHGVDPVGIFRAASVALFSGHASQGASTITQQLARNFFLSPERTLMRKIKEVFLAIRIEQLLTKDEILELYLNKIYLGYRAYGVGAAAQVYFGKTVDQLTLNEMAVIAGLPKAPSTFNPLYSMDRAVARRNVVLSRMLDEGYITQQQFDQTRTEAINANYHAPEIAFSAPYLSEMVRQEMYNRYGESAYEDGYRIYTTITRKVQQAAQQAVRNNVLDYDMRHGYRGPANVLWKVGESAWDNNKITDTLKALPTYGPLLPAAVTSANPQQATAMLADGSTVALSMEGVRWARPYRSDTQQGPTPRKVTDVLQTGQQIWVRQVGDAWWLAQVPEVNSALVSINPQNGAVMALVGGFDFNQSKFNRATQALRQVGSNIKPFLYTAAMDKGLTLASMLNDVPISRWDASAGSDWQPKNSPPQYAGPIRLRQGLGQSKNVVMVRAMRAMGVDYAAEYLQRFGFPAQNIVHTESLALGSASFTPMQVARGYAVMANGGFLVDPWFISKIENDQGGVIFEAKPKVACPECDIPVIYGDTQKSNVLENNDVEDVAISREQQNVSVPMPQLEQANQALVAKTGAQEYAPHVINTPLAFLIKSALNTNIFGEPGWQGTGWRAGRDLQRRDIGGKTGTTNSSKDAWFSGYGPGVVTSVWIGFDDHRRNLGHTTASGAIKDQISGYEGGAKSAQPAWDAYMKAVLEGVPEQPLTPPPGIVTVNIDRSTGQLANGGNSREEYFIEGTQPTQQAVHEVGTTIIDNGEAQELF
# Bacteria [6] = test: Inhibition of bacterial beta-lactamase CTX-M-15
# [7] = molecular target: Penicillin-binding protein 1A (Pseudomonas aeruginosa PAO1) (UniProt Q07806); test: Inhibition of Pseudomonas aeruginosa PBP1a up to 200 uM
# Pseudomonas aeruginosa [8] = test: Antibacterial activity against Pseudomonas aeruginosa clinical isolates measured after 16 to 20 hrs by broth microdilution method; assay type: functional
# How it was run: (§2)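 Broth microdilution MICs following CLSI M7-A7, run against genotyped carbapenem-resistant E. coli and P. aeruginosa strains.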
# Bacteria [9] = test: Inhibition of bacterial beta-lactamase SHV-1
# Escherichia coli [10] = test: Inhibition of Escherichia coli PBP3
# Escherichia coli [11] = test: Antibacterial activity against Escherichia coli UFR39 measured after 16 to 20 hrs by broth microdilution method; assay type: functional; how it was run: as §2
# [12] = molecular target: T3, Penicillin-binding protein 1B (Pseudomonas aeruginosa) (UniProt Q9X6W0); test: Inhibition of Pseudomonas aeruginosa PBP1b up to 200 uM
# T3 sequence (whole entry): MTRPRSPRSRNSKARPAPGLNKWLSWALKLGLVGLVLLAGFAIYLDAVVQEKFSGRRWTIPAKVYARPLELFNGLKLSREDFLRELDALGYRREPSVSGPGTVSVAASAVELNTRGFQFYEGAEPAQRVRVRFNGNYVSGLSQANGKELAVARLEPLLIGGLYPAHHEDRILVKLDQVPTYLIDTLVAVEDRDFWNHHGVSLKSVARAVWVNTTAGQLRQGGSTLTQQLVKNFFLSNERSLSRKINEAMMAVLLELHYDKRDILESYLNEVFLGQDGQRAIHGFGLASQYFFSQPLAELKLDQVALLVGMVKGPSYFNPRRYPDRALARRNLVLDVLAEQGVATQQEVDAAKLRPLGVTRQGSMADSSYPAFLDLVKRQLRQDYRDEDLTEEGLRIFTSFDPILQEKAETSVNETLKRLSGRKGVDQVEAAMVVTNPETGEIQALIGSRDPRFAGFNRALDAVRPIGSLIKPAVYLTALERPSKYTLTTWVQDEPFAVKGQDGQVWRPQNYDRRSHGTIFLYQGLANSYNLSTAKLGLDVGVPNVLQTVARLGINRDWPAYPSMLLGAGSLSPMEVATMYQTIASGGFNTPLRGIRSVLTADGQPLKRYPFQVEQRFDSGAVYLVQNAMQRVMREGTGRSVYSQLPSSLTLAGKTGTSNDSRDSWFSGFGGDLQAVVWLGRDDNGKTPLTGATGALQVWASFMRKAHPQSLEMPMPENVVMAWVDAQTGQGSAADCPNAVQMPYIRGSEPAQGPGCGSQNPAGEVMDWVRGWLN
# Enterobacter cloacae = test: Inhibition of Enterobacter cloacae P99 AmpC
# [13] = molecular target: T2, Penicillin-binding protein 1A (Escherichia coli K-12); test: Inhibition of Escherichia coli PBP1a
# Pseudomonas aeruginosa [14] = test: Antibacterial activity against Pseudomonas aeruginosa UFR49 measured after 16 to 20 hrs by broth microdilution method; assay type: functional
# [15] = molecular target: T4, Penicillin-binding protein 1B (Escherichia coli K-12) (UniProt P02919); test: Inhibition of Escherichia coli PBP1b
# T4 sequence (whole entry): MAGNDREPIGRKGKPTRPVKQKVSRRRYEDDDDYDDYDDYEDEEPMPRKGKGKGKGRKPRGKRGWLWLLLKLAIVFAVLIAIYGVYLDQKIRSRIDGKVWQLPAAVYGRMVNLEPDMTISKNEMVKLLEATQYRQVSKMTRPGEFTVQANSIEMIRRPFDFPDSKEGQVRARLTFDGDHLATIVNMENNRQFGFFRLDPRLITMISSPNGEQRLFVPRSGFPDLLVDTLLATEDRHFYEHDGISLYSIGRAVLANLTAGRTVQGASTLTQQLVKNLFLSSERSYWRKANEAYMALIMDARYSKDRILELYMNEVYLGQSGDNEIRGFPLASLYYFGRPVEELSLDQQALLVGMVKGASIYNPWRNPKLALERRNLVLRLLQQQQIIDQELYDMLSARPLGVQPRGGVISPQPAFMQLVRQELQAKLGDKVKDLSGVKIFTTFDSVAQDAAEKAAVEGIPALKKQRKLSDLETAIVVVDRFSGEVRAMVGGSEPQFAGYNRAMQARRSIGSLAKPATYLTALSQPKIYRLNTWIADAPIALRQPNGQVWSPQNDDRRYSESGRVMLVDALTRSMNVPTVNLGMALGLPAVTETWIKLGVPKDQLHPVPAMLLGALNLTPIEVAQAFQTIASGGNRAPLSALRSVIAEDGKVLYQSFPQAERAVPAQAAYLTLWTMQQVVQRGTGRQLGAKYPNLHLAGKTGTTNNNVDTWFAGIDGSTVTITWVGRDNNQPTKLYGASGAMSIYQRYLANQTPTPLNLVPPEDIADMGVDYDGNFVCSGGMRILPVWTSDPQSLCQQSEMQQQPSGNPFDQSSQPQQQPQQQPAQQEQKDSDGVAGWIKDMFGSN
# [16] = molecular target: T5, Peptidoglycan D,D-transpeptidase MrdA (Escherichia coli K-12) (UniProt P0AD65); test: Binding affinity to Escherichia coli K12 NusA-fused/His6-tagged PBP2 (57 to 615 residues) expressed in Escherichia coli BL21(DE3) assessed as melting temperature at protein to compound ratio of 1:10 measured after 30 mins using SYPRO orange dye by RT-PCR-based fluorescence assay (reference value: 47 +/- 0.5 degC)
# T5 sequence (whole entry): T1 sequence (P0AD65 whole entry)
# How it was run: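 Thermal unfolding was monitored with SYPRO Orange dye in a real-time PCR instrument, at a protein/ligand ratio of 1/10. Tm was taken at the inflexion point of the denaturation curve and reported ±0.5 °C.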
# Bacteria [17] = test: Inhibition of bacterial CMY-37
# Escherichia coli [18] = test: Antibacterial activity against Escherichia coli clinical isolates measured after 16 to 20 hrs by broth microdilution method; assay type: functional; how it was run: as §2
# [19] = molecular target: Beta-lactamase TEM (Bacteria) (UniProt P62593); test: Inhibition of bacterial beta-lactamase TEM-1
# [20] = molecular target: T4, Penicillin-binding protein 1B (Escherichia coli K-12); test: Inhibition of Escherichia coli PBP1b up to 200 uM
# Bacteria [21] = test: Inhibition of bacterial OXA-15
# Escherichia coli [22] = test: Inhibition of Escherichia coli PBP3 up to 200 uM
# [23] = molecular target: T5, Peptidoglycan D,D-transpeptidase MrdA (Escherichia coli K-12); test: as §1
# Sequence of Penicillin-binding protein 3 (Pseudomonas aeruginosa) (Q51504 as listed by the source): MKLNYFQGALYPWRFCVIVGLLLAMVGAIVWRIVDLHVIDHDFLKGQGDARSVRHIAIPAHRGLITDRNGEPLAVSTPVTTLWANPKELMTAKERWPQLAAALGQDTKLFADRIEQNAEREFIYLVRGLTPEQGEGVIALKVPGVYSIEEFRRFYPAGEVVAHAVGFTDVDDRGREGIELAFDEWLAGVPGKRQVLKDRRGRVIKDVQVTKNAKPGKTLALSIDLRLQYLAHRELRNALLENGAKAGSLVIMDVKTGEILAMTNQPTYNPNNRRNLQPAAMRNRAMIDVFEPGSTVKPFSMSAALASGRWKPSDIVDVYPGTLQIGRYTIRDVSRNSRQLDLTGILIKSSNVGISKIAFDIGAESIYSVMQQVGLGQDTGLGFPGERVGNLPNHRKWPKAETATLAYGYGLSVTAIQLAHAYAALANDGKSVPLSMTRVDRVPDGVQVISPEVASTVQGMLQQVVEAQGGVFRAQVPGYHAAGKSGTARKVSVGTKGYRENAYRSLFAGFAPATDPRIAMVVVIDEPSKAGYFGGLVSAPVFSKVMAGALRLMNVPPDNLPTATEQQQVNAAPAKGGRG
# Sequence of Penicillin-binding protein 1A (Pseudomonas aeruginosa PAO1) (Q07806 whole entry): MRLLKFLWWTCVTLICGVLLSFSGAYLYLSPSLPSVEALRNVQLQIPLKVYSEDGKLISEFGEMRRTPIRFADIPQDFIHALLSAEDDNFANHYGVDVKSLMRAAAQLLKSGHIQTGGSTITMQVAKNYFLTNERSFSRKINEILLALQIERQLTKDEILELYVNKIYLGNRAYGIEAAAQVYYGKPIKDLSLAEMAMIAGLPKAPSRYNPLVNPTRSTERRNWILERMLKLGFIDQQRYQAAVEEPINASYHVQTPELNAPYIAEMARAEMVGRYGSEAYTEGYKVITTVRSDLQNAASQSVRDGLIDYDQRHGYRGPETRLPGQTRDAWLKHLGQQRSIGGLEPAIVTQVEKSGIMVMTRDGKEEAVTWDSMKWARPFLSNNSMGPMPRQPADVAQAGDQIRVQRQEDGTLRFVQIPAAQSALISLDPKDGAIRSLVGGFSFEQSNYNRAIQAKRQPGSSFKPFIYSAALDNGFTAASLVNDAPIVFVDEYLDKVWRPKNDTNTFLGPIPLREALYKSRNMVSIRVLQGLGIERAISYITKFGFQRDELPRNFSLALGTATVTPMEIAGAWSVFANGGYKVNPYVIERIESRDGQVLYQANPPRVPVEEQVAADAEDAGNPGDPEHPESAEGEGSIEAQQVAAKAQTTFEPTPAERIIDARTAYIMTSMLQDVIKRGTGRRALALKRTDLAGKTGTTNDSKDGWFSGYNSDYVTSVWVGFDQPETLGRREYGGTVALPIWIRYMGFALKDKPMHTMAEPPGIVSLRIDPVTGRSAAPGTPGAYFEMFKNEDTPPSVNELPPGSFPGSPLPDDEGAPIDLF
# Sequence of Beta-lactamase TEM (Bacteria) (P62593 whole entry): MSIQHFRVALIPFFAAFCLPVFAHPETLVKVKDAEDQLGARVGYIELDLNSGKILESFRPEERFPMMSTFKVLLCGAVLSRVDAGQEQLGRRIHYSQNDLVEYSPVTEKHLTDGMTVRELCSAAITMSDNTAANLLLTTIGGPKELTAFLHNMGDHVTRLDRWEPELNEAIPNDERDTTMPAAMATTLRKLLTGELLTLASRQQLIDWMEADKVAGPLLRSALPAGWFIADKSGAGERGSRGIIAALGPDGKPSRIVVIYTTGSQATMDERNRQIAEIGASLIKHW
SMILES,IC50 [1] [nM],MIC50 (Pseudomonas aeruginosa [8]) [µg/mL],MIC90 (Pseudomonas aeruginosa [8]) [µg/mL],inhibition (Escherichia coli [10]),MIC (Escherichia coli [11]) [µg/mL],inhibition [13],MIC (Pseudomonas aeruginosa [14]) [µg/mL],inhibition [15],MIC50 (Escherichia coli [18]) [µg/mL],MIC90 (Escherichia coli [18]) [µg/mL],further results
NC[C@@H]1C=C(c2cnco2)[C@@H]2CN1C(=O)N2OS(=O)(=O)O (relative stereo),10,1,16,inactive,0.016,inactive,2,inactive,0.031,> 32,inhibition [2]: inactive; inhibition (Bacteria [3]): Active; inhibition (Bacteria [4]): Active; inhibition [5]: inactive; inhibition (Bacteria [6]): Active; inhibition [7]: inactive; inhibition (Bacteria [9]): Active; inhibition [12]: inactive; inhibition (Enterobacter cloacae): Active; Tm [16]: 55.5 °C; inhibition (Bacteria [17]): Active; inhibition [19]: Active; inhibition [20]: inactive; inhibition (Bacteria [21]): Active; inhibition (Escherichia coli [22]): inactive
O=C1N2CC=C(c3cccnc3)C(C2)N1OS(=O)(=O)[O-].[Na+] (stereo not drawn),–,–,–,inactive,–,inactive,> 32,inactive,–,–,inhibition [23]: Active
O=C1N2CC=CC(C2)N1OS(=O)(=O)[O-].[Na+] (stereo not drawn),570,–,–,inactive,16,inactive,> 32,inactive,–,–,–
O=C1N2CC=C(c3ncco3)C(C2)N1OS(=O)(=O)[O-].[Na+] (stereo not drawn),–,–,–,–,–,–,> 32,–,–,–,–
O=C1N2CC=C(c3ccccn3)C(C2)N1OS(=O)(=O)[O-].[Na+] (stereo not drawn),–,–,–,inactive,–,inactive,> 32,inactive,–,–,inhibition [23]: Active
O=C(NNC(=O)[C@@H]1CC[C@@H]2CN1C(=O)N2OS(=O)(=O)O)[C@@H]1CCCNC1 [ZIDEBACTAM],–,8,16,–,–,–,–,–,32,> 32,–
C[C@@H](O)[C@H]1C(=O)N2C(C(=O)O)=C(S[C@@H]3CN[C@H](C(=O)N(C)C)C3)[C@H](C)[C@H]12 [MEROPENEM],–,8,> 32,–,128,–,–,–,0.5,> 32,–
O=C1N2CC=C(c3ccncc3)C(C2)N1OS(=O)(=O)[O-].[Na+] (stereo not drawn),–,–,–,inactive,–,inactive,> 32,inactive,–,–,inhibition [23]: Active
CC(C)(O/N=C(\C(=O)N[C@@H]1C(=O)N2C(C(=O)[O-])=C(C[n+]3ccccc3)CS[C@H]12)c1csc(N)n1)C(=O)O [CEFTAZIDIME],–,> 32,> 32,–,> 256,–,64,–,> 32,> 32,–
O=C1N2CC=C(c3cnoc3)C(C2)N1OS(=O)(=O)[O-].[Na+] (stereo not drawn),17,–,–,–,–,–,> 32,–,–,–,–
O=C1N2CC=C(c3cnco3)C(C2)N1OS(=O)(=O)[O-].[Na+] (stereo not drawn),25,–,–,inactive,4,inactive,> 32,inactive,–,–,–
O=C1N2CCCC(C2)N1OS(=O)(=O)[O-].[Na+] (stereo not drawn),> 200000,–,–,inactive,> 32,inactive,> 32,inactive,–,–,–
NC(=O)[C@@H]1CC[C@@H]2CN1C(=O)N2OS(=O)(=O)[O-].[Na+] [AVIBACTAM SODIUM],590,> 32,> 32,–,16 to 32,–,> 32,–,32,> 32,–
